Screening results deposited in PubChem BioAssay by The Scripps Research Institute Molecular Screening Center.
GSTO1 counter: blocks human GSTO1 in RBBP9 counter-screen; recombinant GSTO1, activity-based probe fluorescence polarization; inhibition, % at 5.96 µM; 300,000 tested, 1.1% active; AID 1974;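 active = inhibition above the campaign mean inhibition plus 3 SD, cut at about 35% in these data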;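 also: 0% = GSTO1-1 with DMSO and 100% = wells lacking GSTO1-1 enzyme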
Target sequence (P78417 whole entry, looked up): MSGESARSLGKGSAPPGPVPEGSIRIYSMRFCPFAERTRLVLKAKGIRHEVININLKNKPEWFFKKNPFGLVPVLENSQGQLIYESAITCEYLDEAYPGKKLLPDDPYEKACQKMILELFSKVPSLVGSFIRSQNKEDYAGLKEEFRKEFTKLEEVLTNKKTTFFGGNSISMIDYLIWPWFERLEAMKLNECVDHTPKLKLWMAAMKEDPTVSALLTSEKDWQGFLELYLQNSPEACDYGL
PAD4 FP inh: inhibitors of human PAD4; Q9UM07; recombinant PAD4, RCA probe fluorescence polarization; inhibition, % at 6.36 µM; 330,000 tested, 0.41% active; AID 485272;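 active = percent inhibition above a cutoff equal to the mean of all tested compounds plus 3 SD, cut at about 15% in these data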;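 also: 0% = PAD4 with RCA probe and DMSO and 100% = probe without PAD4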
Fam108B counter: counter-screen for RBBP9 inhibitors: inhibitors of mouse Fam108B; recombinant Fam108B, FP-Rh probe fluorescence polarization; inhibition, % at 9.51 µM; 300,000 tested, 0.33% active;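 active = inhibition above the screen mean inhibition plus 3 SD, computed separately per campaign, cut at about 18% in these data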;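 also: inhibitors lower polarization as less probe binds the enzyme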
RBBP9 inhibitor: human RBBP9 hydrolase inhibition; 220,000 tested, 0.2% active; recombinant RBBP9, FP-Rh probe fluorescence polarization; O75884; AID 1515; inhibition, % at 7.94 µM;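 active = inhibition above the campaign mean of all tested compounds plus 3 SD, cut at about 14% in these data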;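 also: plate controls were DMSO wells with RBBP9 for no effect and wells lacking RBBP9 protein for full effect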
Target sequence (O75884 whole entry, looked up): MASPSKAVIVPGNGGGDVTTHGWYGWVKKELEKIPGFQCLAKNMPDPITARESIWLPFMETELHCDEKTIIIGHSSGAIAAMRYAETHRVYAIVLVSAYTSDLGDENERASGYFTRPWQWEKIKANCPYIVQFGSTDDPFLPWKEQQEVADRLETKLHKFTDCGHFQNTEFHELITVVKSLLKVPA
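Test system: recombinant human RBBP9. Quantity: 2.5 µM RBBP9 dispensing solution, before mixing. Detection: FP readout at 525/598 nm. Reagent: Serine-hydrolase probe FP-Rh, 375 nM pre-mixing. Measure: % inhibition. Control set: DMSO-treated enzyme wells and wells lacking RBBP9. Buffer or medium: Tris-NaCl-Pluronic buffer, pH 8.0. Times: preincubation 30 min plus labeling 45 min at 25 °C.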
PRMT1 FP inh: inhibitors of human PRMT1. AID 652257. Q99873. recombinant PRMT1, activity-based probe fluorescence polarization. inhibition, % at 2.79 µM. 370,000 tested, 1.3% active;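 active = inhibition above about 21% made by adding two undisclosed values, limit read from the data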
PME-1 inh: PME-1 (human) inhibition; recombinant PME-1, FP-Rh probe fluorescence polarization; AID 2130; inhibition, % at 5.9 µM; 320,000 tested, 0.53% active; Q9Y570;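 active = inhibition above the campaign mean of all compounds plus 3 SD, cut at about 26% in these data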;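 also: competitive labeling of PME-1 active site by serine hydrolase directed probe; 0% = PME-1 with DMSO and 100% = wells lacking PME-1 enzyme; inhibitors block probe labeling so polarization falls and inhibition rises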
PAD4 FP conf: PAD4 (human) inhibition, confirmed; shares compounds with PAD4 FP inh; recombinant PAD4, RCA probe fluorescence polarization; inhibition, % at 6.36 µM; 1,200 tested, 28% active;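 active = mean inhibition across replicates above the hit cutoff set by the earlier primary screen, cut at about 15% in these data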;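 also: inhibitors block active-site labeling by the probe so polarization falls; 0% = PAD4 with probe and DMSO and 100% = probe without PAD4 enzyme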
* hit, by the source's call; · = not tested or not shown. Hits are enriched below; roughly 2.3% of the tested compounds scored in any of these assays.

SMILES	GSTO1 counter	PAD4 FP inh	Fam108B counter	RBBP9 inhibitor	PRMT1 FP inh	PME-1 inh	PAD4 FP conf
N#CCCN(Cc1ccccc1)C(=O)c1cccs1	-1	31*	-4	-1	-4	0	8
O=C(/C=C/c1cccc([N+](=O)[O-])c1)N(c1ccccn1)c1ccccn1	-3	0	4	-7	0	0	·
CC(=O)NC(c1cccs1)c1cc([N+](=O)[O-])c2cccnc2c1O (stereo not drawn)	28	25*	-1	-5	4	34*	4
Cc1nnc(N/N=C/c2c(Cl)cccc2Cl)n1N	8	33*	2	8	3	-2	7
Cc1ccc(NC(=O)c2ccc(=O)[nH]n2)cc1S(=O)(=O)Nc1ccc(SC(F)F)cc1	·	22*	·	·	46*	·	5
O=C(NCc1ccc2[nH]c3c(c2c1)CCCC3)c1ccc(S(=O)(=O)N2CCOCC2)cc1	3	0	0	-9	-2	9	·
CCOC(=O)CC(/C(C)=N\O)c1ccccc1 (stereo not drawn)	3	21*	5	3	8	0	-6
O=C(CN1CCN(c2ccccn2)CC1)Nc1nc2ccccc2s1	8	18*	-8	·	-2	3	6
COc1cc(/C=C2\C(=O)N(CCC#N)N=C2C)ccc1OCC(=O)Nc1ccccc1	47*	51*	-5	8	0	0	-8
Cc1cccc(NC(=S)NCc2ccc3c(c2)cc(C)n3C)c1C	2	19*	2	-4	8	-2	-4
CC(=O)Nc1ccc(S(=O)(=O)NC(C)c2ccncc2)cc1 (stereo not drawn)	·	0	·	·	1	1	·
COCCn1c(C)c(C)c(S(=O)(=O)c2ccccc2)c1N	13	28*	14	·	7	16	-3
OCCN(CCO)c1ccc(C(c2ccc(Cl)cc2)c2ccc(N(CCO)CCO)cc2Cl)c(Cl)c1	0	15*	5	2	3	5	5
Cc1cc([N+](=O)[O-])nn1CCCC(=O)Nc1ccc2c(c1)OCO2	1	15*	1	·	2	6	0
Cc1cc(-c2n[nH]c(=S)n2/N=C/c2ccccc2[N+](=O)[O-])n[nH]1	7	1	2	9	1	-3	·
CCOc1ccc(C(=O)NC(=S)Nc2ccc(NC(=O)c3ccco3)cc2)cc1[N+](=O)[O-]	-9	-3	-2	9	-1	-10	·
O=C(OCn1ncc(Cl)c(Cl)c1=O)c1cccc(C(F)(F)F)c1	21	32*	-11	-12	·	-8	20*
C#CCOCCOCCOCCNc1nc(N2CCN(C(=O)Cn3cc(CCO)nn3)CC2)nc(N2CCN(C(=O)[C@H](C)n3cc(CCCN=C(N)N)nn3)CC2)n1	·	·	·	·	0	·	·
CN1CCn2cnc(C(=O)NCc3ccc(CNC(=O)OC(C)(C)C)cc3)c2C1=O	·	·	·	·	-1	·	·
COc1cccc(NC2=C(C#N)C(=O)NC(c3cccc(OC)c3O)S2)c1 (stereo not drawn)	10	-1	4	-7	3	0	·
O=C(O)c1ccc(N=Nc2c(O)[nH]c3ccc(Br)cc23)cc1	-1	-6	5	·	-2	0	·
O=C(NCc1ccccn1)Nc1ccccc1C(F)(F)F	2	35*	5	·	-2	-2	6
CCN(CC)CCN(C(=O)c1ccc2ncsc2c1)c1nc2cc3c(cc2s1)OCO3	-3	22*	6	·	53*	1	5
OC1O[C@H](c2ccc3c(c2)OCO3)[C@H]2CO[C@H](c3ccc4c(c3)OCO4)[C@@H]12 (stereo partly drawn)	1	-5	2	·	1	5	·
CCC(=O)N1CCc2cc(-c3csc(NC(=O)c4ccco4)n3)ccc21	2	-2	-2	·	1	0	·
COc1cccc(OC)c1NC(=O)C1CCCN1C(=O)Nc1ccccc1Cl (stereo not drawn)	·	·	·	·	5	·	·
Cc1nc(COc2ccc(C(=O)Nc3ccccc3N3CCOCC3)cc2)cs1	1	-1	2	·	-1	0	·
Cc1nnc(SCC2=C(C(=O)O)N3C(=O)[C@@H](NC(=O)Cn4cnnn4)[C@H]3SC2)s1	2	-5	-3	-4	16	-6	·
O=C(OCn1ncc(Br)c(Br)c1=O)c1ccccc1Cl	37*	34*	1	-9	·	-5	32*
